Measurements as given in ChEMBL document CHEMBL5143736, “Discovery and Optimization of a Synthetic Class of Nectin-4-Targeted CD137 Agonists for Immuno-oncology” (J Med Chem, 2022).
pKd: −log10 of the molar value. Active and inactive are the calls of the source. The calls are words filed in the database; no cut-off is given here.

Assays:
[1] = target: T1, Tumor necrosis factor receptor superfamily member 9 (Homo sapiens, UniProt Q07011); test: Agonist activity at recombinant human CD137 expressed in Jurkat T cells co-expressing response element driven luciferase reporter gene co-cultured with Nectin-4 expressing mouse MC38 cells assessed as luminescence measured after 6 hrs by luciferase reporter gene based co-culture assay; type: cell-based; conditions: filed as agonist, DDE = dose-dependent effect
Outline: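 Jurkat cells carrying human CD137 and a CD137 response-element luciferase reporter, cocultured for 6 h at 37 °C, 5% CO2 with 10,000 MC38 cells engineered to express mouse Nectin-4 (parental MC38 as negative line). Bio-Glo luminescence read-out, as fold induction over no-test-article wells. Mean of n = 2.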

[2] = target: T1, Tumor necrosis factor receptor superfamily member 9; test: Agonist activity at human CD137 expressed in human HT-1376 cells measured after 6 hrs by […] microplate reader assay; type: cell-based; conditions: filed as agonist
[3] = target: T1, Tumor necrosis factor receptor superfamily member 9; test: Agonist activity at human CD137 expressed in human NCI-H292 cells measured after 6 hrs by […] microplate reader assay; type: cell-based; conditions: filed as agonist
PBMC [4] = test: […] activity in human PBMC stimulated with anti-CD3-mediated CD137 expression in cocultured with […] cell line assessed as increase in secretion of IFN gamma incubated for 48 hrs by Luminex assay; type: functional, cell-based; conditions: DDE = dose-dependent effect
Outline: (§1)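 Healthy-donor PBMCs were thawed into R10 medium and cocultured with HT1376 cells at 10:1 effector:target (1×10^5 PBMC:1×10^4 tumor cells per well). Soluble anti-CD3 OKT3 (100 ng/mL) was added on day 0, then compound, 37 °C, 5% CO2. Supernatant IFNγ and IL-2 taken at 24 and 48 h, measured by Luminex. Four-parameter fit, n = 3, repeated in multiple donors.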

PBMC [5] = test: […] activity in human PBMC stimulated with anti-CD3-mediated CD137 expression in cocultured with […] cell line assessed as increase in secretion of IL2 incubated for 48 hrs by Luminex assay; type: functional, cell-based; conditions: DDE = dose-dependent effect; outline: as §1
[6] = target: T1, Tumor necrosis factor receptor superfamily member 9; test: Binding affinity to human recombinant CD137 by surface plasmon resonance analysis
Outline: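 Biacore T200 SPR, human CD137, 25 °C. Peptide series in PBS/0.05% Tween 20 with 0.5% DMSO: top 500 nM (threefold) or 10 μM (twofold), 6 further dilutions. Flow 90 μL/min, 60 s association, 100–600 s dissociation, glycine pH 2 regeneration. DMSO-corrected and double-referenced; kinetic fit gives ka, kd, KD.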

Nectin-4 = target: T2, Nectin-4 (Homo sapiens, UniProt Q96NY8); test: Binding affinity to human Nectin-4 assessed as dissociation constant using 1:1 Nectin-4/CD137 by surface plasmon resonance analysis
T2 sequence (Q96NY8 whole entry): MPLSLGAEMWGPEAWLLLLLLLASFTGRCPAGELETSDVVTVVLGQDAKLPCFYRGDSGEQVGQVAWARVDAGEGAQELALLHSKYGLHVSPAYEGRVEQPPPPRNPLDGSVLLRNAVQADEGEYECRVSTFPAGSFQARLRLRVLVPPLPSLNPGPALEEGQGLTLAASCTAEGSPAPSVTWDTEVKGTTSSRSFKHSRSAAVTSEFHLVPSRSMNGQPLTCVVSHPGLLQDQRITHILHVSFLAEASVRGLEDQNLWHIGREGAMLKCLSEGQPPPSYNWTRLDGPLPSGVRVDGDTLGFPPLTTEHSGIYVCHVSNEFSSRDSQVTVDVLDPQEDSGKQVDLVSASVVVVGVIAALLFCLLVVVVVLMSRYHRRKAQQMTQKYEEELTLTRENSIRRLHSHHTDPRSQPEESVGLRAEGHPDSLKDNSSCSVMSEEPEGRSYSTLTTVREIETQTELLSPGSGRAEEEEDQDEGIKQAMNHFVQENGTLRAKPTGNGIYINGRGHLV
Outline: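 SPR kinetics against human Nectin-4 (residues 32–349, baculovirus/Sf21-expressed, FLAG-tagged), 25 °C. Top 100 nM with 6 further twofold dilutions, 50 μL/min, 60 s association, 400–1200 s dissociation, DMSO-corrected. At least four concentrations used to obtain kon, koff and KD.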

T1 sequence (Q07011 whole entry): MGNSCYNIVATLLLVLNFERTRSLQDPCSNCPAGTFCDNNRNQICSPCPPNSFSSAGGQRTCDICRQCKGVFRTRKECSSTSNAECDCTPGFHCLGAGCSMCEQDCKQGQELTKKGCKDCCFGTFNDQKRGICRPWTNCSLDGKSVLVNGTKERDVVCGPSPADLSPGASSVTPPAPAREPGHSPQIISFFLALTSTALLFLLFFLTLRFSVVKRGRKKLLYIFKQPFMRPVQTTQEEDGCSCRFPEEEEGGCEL

CCCC[C@@H]1NC(=O)[C@H](Cc2ccc(O)cc2)NC(=O)[C@@H]2CCCN2C(=O)[C@H](CC(=O)O)NC(=O)[C@H](C)NC(=O)[C@H](Cc2ccccc2)NC(=O)[C@@H]2CSCCC(=O)N3CN(CN(C3)C(=O)CCSC[C@@H](C(=O)N[C@@H](CNC(=O)CCOCCOCCOCCOCCOCCOCCOCCOCCOCCOCCOCCOCCn3cc(CCC(=O)NCCC(=O)N(C)CC(=O)N(C)CC(=O)N(C)CC(=O)N(C)CC(=O)N(C)CC(=O)N(C)CC(=O)N(C)CC(=O)N(C)CC(=O)N(C)CC(=O)N(C)CC(=O)N[C@H]4CSCCC(=O)N5CN6CN(C5)C(=O)CCSC[C@H](NC(=O)[C@@H](CC(=O)O)NC(=O)[C@H](Cc5cccc7ccccc57)NC(=O)[C@@H]5CCCN5C4=O)C(=O)N[C@@H](CCSC)C(=O)N[C@@H](CCCCNC(=N)N)C(=O)N[C@@H](CC(=O)O)C(=O)N[C@@H](Cc4c[nH]c5ccccc45)C(=O)N[C@@H](CO)C(=O)N[C@@H]([C@@H](C)O)C(=O)N4CCC[C@H]4C(=O)N4C[C@H](O)C[C@H]4C(=O)N[C@@H](Cc4c[nH]c5ccccc45)C(=O)N[C@H](C(N)=O)CSCCC6=O)nn3)C(N)=O)NC1=O)C(=O)CCSC[C@H](NC(=O)[C@H](C)NC(C)=O)C(=O)NC([C@@H](C)CC)C(=O)N[C@@H](CCC(=O)O)C(=O)N[C@@H](CCC(=O)O)C(=O)NCC(=O)N[C@@H](CCC(N)=O)C(=O)N[C@@H](Cc1ccc(O)cc1)C(=O)N2 (some centres not stated)
Activity [1]: Dde | Activity [2]: Active | Activity [3]: Active | Activity (PBMC [4]): Dde | Activity (PBMC [5]): Dde | pKd [6]: 6.97 | pKd (Nectin-4): 8.55
